In article PMC11100303 (RSC Advances, 2024):

What was measured:
[1] = Thermogravimetric analysis; assay type: physicochemical; settings: TGA, 30 to 350 °C at 10 °C min^−1, nitrogen
In short: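 Samples of 2–5 mg weighed into platinum pans and heated from 30 to 350 °C at 10 °C min−1 under nitrogen purge at 25 mL min−1. T5% taken as the temperature at 5% loss of total sample mass.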

[2] = tested on: Human endocervical epithelial cell line (A2EN); experiment: MTT assay for cervical cell proliferation / viability; assay type: cell-based; settings: 24 h treatment, even at high concentrations of 50 mM
[3] = pH of compound dissolved in water; assay type: physicochemical; settings: mean ± S.D., n = 3
[4] = tested on: Human endocervical epithelial cell line (A2EN); experiment: Crystal violet staining for cervical cell morphology; assay type: cell-based; settings: 24 h treatment, even at 100 mM

Row | SMILES | T5% (onset temperature at 5% mass loss) [1] [°C] | Effect on cervical epithelial cell viability [2] | pH [3] | Morphological changes of cervical epithelial cells [4]
1 | C[N+](C)(C)CCO.O=C([O-])[C@H](O)Cc1ccccc1 [Chol : D-PLA (1 : 1)] | 94.3 | did not significantly reduce cervical epithelial cell viability | 9.02 ± 1.7 | no morphological changes were observed
2 | O=C(O)C(O)Cc1ccccc1 [D-PLA, 2-hydroxy-3-phenylpropanoic acid] |  |  | 2.9 ± 1.2 | 
3 | O=C(O)C(O)Cc1ccccc1 [L-PLA, 2-hydroxy-3-phenylpropanoic acid] | 156.07 |  | 3.2 ± 1.6 | 
4 | C[N+](C)(C)C[C@H](O)CC(=O)[O-] [carnitine, L-Carnitine] | 189.9 |  |  | 
